In assay [1] the target is Human immunodeficiency virus type 1 reverse transcriptase (Human immunodeficiency virus 1, UniProt Q72547, M184V). Kind of assay: Inhibitory activity against HIV-1 reverse transcriptase (RT M184V). The procedure, abridged:
(§1)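 Recombinant HIV-1 RT M184V or M184I was expressed in E. coli JM109 (1 mM IPTG, 5 h), purified over Q and SP columns to >90%. The template-primer was MS2 RNA/22A DNA in 50 mM Tris-HCl pH 7.8, 6 mM MgCl2, 150 mM KCl, 0.01% Triton X-100, with [3H]dATP as the sole nucleotide (distributive mode). Reactions were enzyme-started at 37 °C and sampled 4–5 times onto DE81 filters. Ki came from the abscissa intercept of the Lineweaver–Burk replot.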

In assay [2] the target is Human immunodeficiency virus type 1 reverse transcriptase (Human immunodeficiency virus 1, UniProt Q72547). In words: Inhibitory activity against HIV-1 Reverse transcriptase wild-type (RT wt). An outline of the steps:
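Recombinant HIV-1 RT (wild-type, M184V or M184I) was expressed in E. coli JM109 with 1 mM IPTG for 5 h, then purified on Q and SP columns to >90% purity. Assay used MS2 RNA/22A DNA primer in 50 mM Tris-HCl pH 7.8, 6 mM MgCl2, 150 mM KCl and 0.01% Triton X-100. Synthesis was distributive, with [3H]dATP as the only nucleotide, at 37 °C. Timed aliquots were spotted on DE81 and counted by scintillation. Ki came from the abscissa intercept of the Lineweaver–Burk replot. Ratio was Ki over dATP Km.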

The target of assay [3] is Human immunodeficiency virus type 1 reverse transcriptase (Human immunodeficiency virus 1, UniProt Q72547, M184I). In words: Inhibitory activity against HIV-1 reverse transcriptase (RT M184I). The procedure, abridged:
as §1

Each structure is given as a SMILES string. pKi: −log10 of the molar value.

Data on three compounds can be found in ChEMBL document CHEMBL1145749, “Inhibition of human immunodeficiency virus reverse transcriptase by synadenol triphosphate and its E-isomer” (J Med Chem, 2003).

What is called pKi is the negative decadic logarithm of the Ki, by convention in mol/L. A low value points to a large Ki. As to `Nc1ncnc2c1ncn2[C@H]1CC[C@@H](COP(=O)(O)OP(=O)(O)OP(=O)(O)O)O1` [DDA-TRIPHOSPHATE], the pKi in assay [1] is 6.30; in assay [2], 6.29; in assay [3], 5.92.

As to `Nc1ncnc2c1ncn2/C=C1/CC1COP(=O)(O)OP(=O)(O)OP(=O)(O)O` (stereo not given), in assay [2], the pKi was 6.49.

Take `Nc1ncnc2c1ncn2/C=C1\CC1COP(=O)(O)OP(=O)(O)OP(=O)(O)O` (stereo not given): the pKi in assay [2] is 5.00.
